From ChEMBL document CHEMBL4402610 (J Med Chem, 2020)
pIC50, pKi: −log10 of the molar value.

Assays:
[1] = system: Human immunodeficiency virus 1; assay: Antiviral activity against HIV1 LAI infected in human MT2 cells; format: functional, organism-based; conditions: Human immunodeficiency virus 1, M:B_Lai
Protease = Protease (Human immunodeficiency virus 1, UniProt Q9YQ12); assay: Inhibition of HIV-1 protease
[2] = system: Human immunodeficiency virus 1; assay: Antiviral activity against lopinavir resistant HIV1 harboring protease L10F/V32I/M46I/I47A/A71V/I84V mutant infected in human MT4 cells assessed as inhibition of p24 Gag production; format: functional, organism-based; conditions: Human immunodeficiency virus 1, MT4
Method in brief: (§1)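 MT-4 cells (10^5/mL) were exposed to 100 TCID50s of each HIV-1 and treated with drug. Inhibition of p24 Gag protein production was the endpoint for EC50. PI-resistant variants had been selected in vitro by passaging HIV-1 NL4-3 in MT-4 cells under increasing PI (up to 5 μM). Assays were run in duplicate, and values are means of two independent experiments.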

[3] = system: Human immunodeficiency virus 1; assay: Antiviral activity against HIV1 NL4-3 infected in human MT4 cells assessed as reduction in p24 Gag protein production; format: functional, organism-based; conditions: Human immunodeficiency virus 1, NL4-3, MT4
[4] = Selectivity ratio of IC50 for antiviral activity against atazanavir resitant HIV1 harboring protease L23I/E34Q/K43I/M46I/I50L/G51A/L63P/A71V/V82A/T91A mutant infected in human MT4 cells to IC50 for antiviral activity against wild-type HIV1 NL4-3; format: functional
[5] = Selectivity ratio of IC50 for antiviral activity against darunavir resistant HIV1 P30 harboring protease L10I/I15V/K20R/L24I/V32I/M36I/ M46L/L63P/K70Q/V82A/I84V/L89M mutant infected in human MT4 cells to IC50 for antiviral activity against wild-type HIV1 NL4-3; format: functional
[6] = system: Human immunodeficiency virus 1; assay: Antiviral activity against atazanavir resistant HIV1 harboring protease L23I/E34Q/K43I/M46I/I50L/G51A/L63P/A71V/V82A/T91A mutant infected in human MT4 cells assessed as reduction in p24 Gag production; format: functional, organism-based; conditions: Human immunodeficiency virus 1, MT4; method in brief: as §1
[7] = Selectivity ratio of IC50 for antiviral activity against lopinavir resistant HIV1 harboring protease L10F/V32I/M46I/I47A/A71V/I84V mutant infected in human MT4 cells to IC50 for antiviral activity against wild-type HIV1 NL4-3; format: functional
[8] = system: Human immunodeficiency virus 1; assay: Antiviral activity against darunavir resistant HIV1 harboring protease P30 L10I/I15V/K20R/L24I/V32I/M36I/ M46L/L63P/K70Q/V82A/I84V/L89M mutant infected in human MT4 cells assessed as reduction in p24 Gag production; format: functional, organism-based; conditions: Human immunodeficiency virus 1, MT4; method in brief: as §1

Protease, sequence (Q9YQ12 whole entry): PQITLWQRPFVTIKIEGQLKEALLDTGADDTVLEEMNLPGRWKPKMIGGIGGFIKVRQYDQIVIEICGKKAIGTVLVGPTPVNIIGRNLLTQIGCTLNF

SMILES	pIC50 [1]	pKi (Protease)	pIC50 [2]	pIC50 [3]	Ratio IC50 [4]	Ratio IC50 [5]	pIC50 [6]	Ratio IC50 [7]	pIC50 [8]
CC(C)CN(C[C@@H](O)[C@H](Cc1ccccc1)NC(=O)OC1C[C@@H]2CO[C@@H]3OC1C[C@H]23)S(=O)(=O)c1ccc2nc(NC(C)C)oc2c1 (stereo partly drawn)	8.76	11.22	–	–	–	–	–	–	–
CC(C)CN(C[C@@H](O)[C@H](Cc1ccccc1)NC(=O)O[C@H]1C[C@H]2CO[C@H]3OC1C[C@@H]23)S(=O)(=O)c1ccc2nc(NC3CC3)sc2c1	8.73	10.57	–	–	–	–	–	–	–
CC(C)CN(C[C@@H](O)[C@H](Cc1cccc(F)c1)NC(=O)OC1C[C@@H]2CO[C@@H]3OC1C[C@H]23)S(=O)(=O)c1ccc2nc(NC3CC3)sc2c1 (stereo partly drawn)	8.89	11.10	–	–	–	–	–	–	–
CC(C)CN(C[C@@H](O)[C@H](Cc1ccc(F)cc1)NC(=O)O[C@H]1C[C@H]2CO[C@H]3OC1C[C@@H]23)S(=O)(=O)c1ccc2nc(NC3CC3)sc2c1	9.40	10.44	–	–	–	–	–	–	–
COc1ccc(S(=O)(=O)N(CC(C)C)C[C@@H](O)[C@H](Cc2ccccc2)NC(=O)O[C@H]2C[C@H]3CO[C@H]4OC2C[C@@H]34)cc1	7.14	10.47	–	–	–	–	–	–	–
CC(C)CN(C[C@@H](O)[C@H](Cc1ccccc1)NC(=O)OC1C[C@@H]2CO[C@@H]3OC1C[C@H]23)S(=O)(=O)c1ccc2nc(NC3CC3)sc2c1 (stereo partly drawn)	8.48	11.70	–	–	–	–	–	–	–
CC(C)CN(C[C@@H](O)[C@H](Cc1ccc(F)cc1)NC(=O)OC1C[C@@H]2CO[C@@H]3OC1C[C@H]23)S(=O)(=O)c1ccc2nc(NC3CC3)sc2c1 (stereo partly drawn)	9.34	11.70	–	–	–	–	–	–	–
CC(C)CN(C[C@@H](O)[C@H](Cc1cccc(F)c1)NC(=O)O[C@H]1C[C@H]2CO[C@H]3OC1C[C@@H]23)S(=O)(=O)c1ccc2nc(NC3CC3)sc2c1	8.57	10.62	–	–	–	–	–	–	–
COc1ccc(S(=O)(=O)N(CC(C)C)C[C@@H](O)[C@H](Cc2ccccc2)NC(=O)OC2C[C@@H]3CO[C@@H]4OC2C[C@H]34)cc1 (stereo partly drawn)	7.42	11.10	–	–	–	–	–	–	–
CC(C)CN(C[C@@H](O)[C@H](Cc1ccccc1)NC(=O)O[C@H]1C[C@H]2CO[C@H]3OC1C[C@@H]23)S(=O)(=O)c1ccc2nc(NC(C)C)oc2c1	9.52	10.33	< 6.00	7.42	9.1	17	6.46	>26	6.19
CC(C)CN(C[C@@H](O)[C@H](Cc1cc(F)cc(F)c1)NC(=O)O[C@H]1C[C@H]2CO[C@H]3OC1C[C@@H]23)S(=O)(=O)c1ccc2nc(NC3CC3)sc2c1	8.65	11.15	–	–	–	–	–	–	–
CC(C)CN(C[C@@H](O)[C@H](Cc1cc(F)cc(F)c1)NC(=O)OC1C[C@@H]2CO[C@@H]3OC1C[C@H]23)S(=O)(=O)c1ccc2nc(NC3CC3)sc2c1 (stereo partly drawn)	10.07	10.27	8.37	10.47	6.3	133	9.68	127	8.35
COC(=O)N[C@H](C(=O)N[C@@H](Cc1ccccc1)[C@@H](O)CN(Cc1ccc(-c2ccccn2)cc1)NC(=O)[C@@H](NC(=O)OC)C(C)(C)C)C(C)(C)C [ATAZANAVIR]	–	–	6.37	8.40	–	–	< 6.00	107	< 6.00
